Measured values as given in article PMC7894400 (CPT: Pharmacometrics & Systems Pharmacology, 2021).
Several values for one entry are separate records, joined by “and”; a condition that tells them apart may be missing. Equal values may be shown once. Entries after “also recorded” stand apart in the source; their conditions may differ.

Assays:
[1] = Population pharmacokinetic; assay type: in vivo, human
Outline: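 Pooled plasma data from a phase I/II study in ALK+ or ROS1+ NSCLC (10–200 mg oral q.d. or 35–100 mg b.i.d.) plus six healthy-participant studies (100 mg oral doses; one study 50 mg i.v.). Nonlinear mixed effects, FOCEI; central/peripheral volumes, first-order ka, F; clearance time-varying from single-dose CLI to steady-state CLMX via induction rate constant; exponential between-subject effects; covariates include rabeprazole co-administration on ka and F.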

[2] = cited from earlier work
[3] = cited from earlier work; remark: listed apart in the source
[4] = system: CYP3A and UGT1A4; conditions: cited from earlier work
[5] = bootstrap mean, 1,000 resampled datasets
[6] = high BWT 91.3 kg (90th percentile), final PopPK model prediction
[7] = highest possible exposure at 100 mg q.d.: BWT 50 kg, BALB 3.2 mg/dL, no PPI use
[8] = low BWT 50 kg (10th percentile), final PopPK model prediction
[9] = lowest possible exposure at 100 mg q.d.: BWT 91.3 kg, BALB 4.6 mg/dL, PPI use
[10] = healthy volunteers, study B7461008

SMILES: C[C@H]1Oc2cc(cnc2N)-c2c(nn(C)c2C#N)CN(C)C(=O)c2ccc(F)cc21 [lorlatinib]
- lower CL (initial and time-varying induced) compared with 100 mg q.d. ([1]; 10 mg q.d. lorlatinib): 12.4%
- higher CL (initial and time-varying induced) compared with 100 mg q.d. ([1]; 200 mg q.d. lorlatinib): 13.8%
- decrease in ka relative to a typical patient without PPI use ([1]; PPI use): 67.5%
- θ CLMX [1, 5]: 14.584 L/h
- θ D1 [1, 5]: 1.149 h
- θ F [1, 5]: 0.764
- θ IND [1, 5]: 0.027
- θ PPI on ka [1, 5]: −0.664
- θ Q [1, 5]: 22.491 L/h
- θ V2 [1, 5]: 120.618 L
- θ V3 [1, 5]: 156.640 L
- θ ka [1, 5]: 3.128 h⁻¹
- ωFωCL [1, 5]: -0.005
- ωV2ωV3 [1, 5]: −0.017
- ω^2 F [1, 5]: 0.023
- ω^2 V2 [1, 5]: 0.085
- ω^2 V3 [1, 5]: 0.099
- ω^2 ka [1, 5]: 2.345
- increase in CL with every unit of BALB over 4 mg/dL ([1]; final PopPK model): 6.68%
- θ BALB on CL (covariate effect of baseline albumin) ([1]; final PopPK model estimate): 0.067
- θ D1, zero-order duration of absorption ([1]; final PopPK model estimate): 1.15 h and 1.148 h
- θ PPI on ka (covariate effect of proton pump inhibitor use) ([1]; final PopPK model estimate): –0.675
- θ TDOSE on CL (covariate effect of total daily dose) ([1]; final PopPK model estimate): 0.001
- θ WNCL on CL (covariate effect of standardized creatinine clearance) ([1]; final PopPK model estimate): 0.235
- ωFωCL (IIV covariance) ([1]; final PopPK model estimate): -0.006
- ωV2ωV3 (IIV covariance) ([1]; final PopPK model estimate): −0.017
- ω^2 F (IIV) ([1]; final PopPK model estimate): 0.022
- ω^2 V2 (IIV) ([1]; final PopPK model estimate): 0.086
- ω^2 V3 (IIV) ([1]; final PopPK model estimate): 0.101
- ω^2 ka (IIV) ([1]; final PopPK model estimate): 2.329
- θ ka, first-order absorption rate constant ([1]; final PopPK model estimate, no PPI use): 3.1 h⁻¹ and 3.11 h⁻¹ and 3.113 h⁻¹
- θ IND, rate constant of induction ([1]; final PopPK model estimate, unit not given): 0.0199 and 0.020
- increase in CL compared with the typical patient (BALB 4 mg/dL) ([1]; high BALB 4.6 mg/dL (90th percentile)): 4%
- increase in CL relative to the typical patient [1, 6]: 22%
- increase in V2 relative to the typical patient [1, 6]: 30.4%
- change in ka compared with a typical patient [1, 7]: unchanged
- decrease in CL compared with a typical patient [1, 7]: 26.5%
- decrease in V2 compared with a typical patient [1, 7]: 28.6%
- bioavailability ([1]; human, plasma, oral): 75.9%
- reduction in CL relative to a typical patient [1, 8]: 22.3%
- reduction in V2 relative to a typical patient [1, 8]: 28.6%
- decrease in ka compared with a typical patient [1, 9]: 67.5%
- increase in CL compared with a typical patient [1, 9]: 26.9%
- increase in V2 compared with a typical patient [1, 9]: 30.4%
- effect of a high-fat meal on lorlatinib exposure [2]: not to have a meaningful effect
- effect of PPI rabeprazole co-administration on lorlatinib AUCinf [2, 10]: no effect; also recorded: without changing
- reduction of lorlatinib Cmax by co-administration of the PPI rabeprazole [2, 10]: ~ 30% and 30%
- dose-limiting toxicities ([3]; 150 mg q.d., dose escalation portion of Study B7461001): dose‐limiting toxicities were seen
- steady-state lorlatinib CL versus dose ([3]; Study B7461001, noncompartmental analysis): increased with increasing dose
- levels of CYP3A4 activity (urine 6-beta-hydroxy-cortisol/cortisol and plasma 4-beta-hydroxy-cholesterol/cholesterol ratios) ([3]; phase I portion of B7461001, multiple dosing): initially increased with time following multiple dosing
- accumulation after multiple dosing ([3]; phase I portion of B7461001): less than expected
- metabolizing enzymes [4]: metabolized primarily by cytochrome P450 (CYP)3A and UGT1A4, and to a lesser extent by CYP2C8, CYP2C19, CYP3A5, and UGT1A3
